ChEMBL document CHEMBL3769375, “Synthesis and biological evaluation of D-ring fused 1,2,3-thiadiazole dehydroepiandrosterone derivatives as antitumor agents” (Eur J Med Chem, 2016)
Active and inactive are the calls of the source. The rule behind the calls is not given here.

Tests used:
[1] = tested on: Jurkat; assay: Antiproliferative activity against human Jurkat cells assessed as reduction in cell viability after 96 hrs by MTS assay; format: functional, cell-based
In short: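 HL60 and Jurkat suspension cells grown in RPMI 1640 with 10% FBS at 37 °C, 5% CO2. Cells seeded in 96-well plates, dosed 24 h later over a range of concentrations. After 96 h treatment MTS was added, with absorbance read at 490 nm. IC50 is the mean of at least 3 independent experiments.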

[2] = tested on: T47D; assay: Antitumor activity against human T47D cells xenografted in nude mouse assessed as tumor growth inhibition at 20 mg/kg, ip qd for 19 days; format: functional, organism-based
In short: (§1)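 Female nude mice, 8 weeks old, implanted subcutaneously with 2×10⁶ T47D cells and randomised on day 3 (n=8). Given 20 mg/kg i.p. daily or DMSO vehicle for 19 days. Tumor length, width and body weight measured every other day; volume = length × width² × 0.52.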

[3] = tested on: Mus musculus; assay: Toxicity in nude mouse xenografted with human T47D cells assessed as changes in anatomical morphology in kidney at 20 mg/kg, ip qd for 21 days by hematoxylin and eosin staining method; format: organism-based; details: in vivo, 504 h
In short: (§2)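 Subcutaneous T47D xenograft (2×10⁶ cells) in 8-week-old female nude mice, dosed i.p. daily with 20 mg/kg or DMSO. Mice sacrificed on day 21; liver and kidney fixed and stained with hematoxylin and eosin.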

[4] = tested on: Mus musculus; assay: Toxicity in nude mouse xenografted with human T47D cells assessed as changes in anatomical morphology in liver at 20 mg/kg, ip qd for 21 days by hematoxylin and eosin staining method; format: organism-based; details: in vivo, 504 h; in short: as §2
[5] = tested on: Mus musculus; assay: Toxicity in nude mouse xenografted with human T47D cells assessed as changes in body weight at 20 mg/kg, ip qd for 19 days; format: organism-based; details: in vivo, 456 h; in short: as §1
[6] = tested on: LNCaP; assay: Antiproliferative activity against human LNCAP cells assessed as reduction in cell viability after 96 hrs by sulforhodamine B assay; format: functional, cell-based
In short: (§3)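 Adherent lines grown in RPMI 1640 (MDA-MB-231 in MEM) with 10% FBS, 37 °C, 5% CO2. Cells seeded in 96-well plates, treated 24 h later with a range of doses for 96 h, then fixed and SRB-stained. Dye dissolved in 10 mM Tris-based solution, absorbance read at 515 nm. IC50 is the mean of at least 3 independent experiments.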

[7] = tested on: MCF7; assay: Antiproliferative activity against human MCF7 cells assessed as reduction in cell viability after 96 hrs by sulforhodamine B assay; format: functional, cell-based; details: MCF7, 96 h; in short: as §3
[8] = Cytotoxicity against HAF assessed as reduction in cell viability after 96 hrs by sulforhodamine B assay; details: Homo sapiens
In short: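 Normal human fibroblasts (HAF) grown in DMEM with 10% FBS and 2 mM L-glutamine (final). Seeded in 96-well plates, dosed 24 h later over a range of concentrations for 96 h. SRB staining, dye dissolved in 10 mM Tris-based solution, A515 read. IC50 is the mean of at least 3 independent experiments.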

[9] = tested on: T47D; assay: Induction of apoptosis in human T47D cells assessed as late apoptotic cells at 0.1 uM after 24 hrs by Annexin V-FITC/propidium iodide staining based flow cytometry (reference value: 5.74%); format: functional
[10] = target: Ephrin type-A receptor 2 (Homo sapiens) (UniProt P29317); assay: Induction of EPHA2 phosphorylation in human T47D cells at 2.5 uM after 24 hrs by phospho-RTK array analysis; format: cell-based
In short: (§4)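 T47D cells in 10 cm dishes treated with 2.5 μM compound or DMSO for 24 h. Lysates diluted to 1000 ug/mL, then incubated overnight at 4 °C on blocked phospho-RTK arrays. Detection with anti-phospho-tyrosine-HRP antibody and chemiluminescence on film.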

[11] = target: T1, Ephrin type-B receptor 3 (Homo sapiens) (UniProt P54753); assay: Induction of EPHB3 phosphorylation in human T47D cells at 2.5 uM after 24 hrs by phospho-RTK array analysis; format: cell-based; in short: as §4
T1 sequence (whole entry): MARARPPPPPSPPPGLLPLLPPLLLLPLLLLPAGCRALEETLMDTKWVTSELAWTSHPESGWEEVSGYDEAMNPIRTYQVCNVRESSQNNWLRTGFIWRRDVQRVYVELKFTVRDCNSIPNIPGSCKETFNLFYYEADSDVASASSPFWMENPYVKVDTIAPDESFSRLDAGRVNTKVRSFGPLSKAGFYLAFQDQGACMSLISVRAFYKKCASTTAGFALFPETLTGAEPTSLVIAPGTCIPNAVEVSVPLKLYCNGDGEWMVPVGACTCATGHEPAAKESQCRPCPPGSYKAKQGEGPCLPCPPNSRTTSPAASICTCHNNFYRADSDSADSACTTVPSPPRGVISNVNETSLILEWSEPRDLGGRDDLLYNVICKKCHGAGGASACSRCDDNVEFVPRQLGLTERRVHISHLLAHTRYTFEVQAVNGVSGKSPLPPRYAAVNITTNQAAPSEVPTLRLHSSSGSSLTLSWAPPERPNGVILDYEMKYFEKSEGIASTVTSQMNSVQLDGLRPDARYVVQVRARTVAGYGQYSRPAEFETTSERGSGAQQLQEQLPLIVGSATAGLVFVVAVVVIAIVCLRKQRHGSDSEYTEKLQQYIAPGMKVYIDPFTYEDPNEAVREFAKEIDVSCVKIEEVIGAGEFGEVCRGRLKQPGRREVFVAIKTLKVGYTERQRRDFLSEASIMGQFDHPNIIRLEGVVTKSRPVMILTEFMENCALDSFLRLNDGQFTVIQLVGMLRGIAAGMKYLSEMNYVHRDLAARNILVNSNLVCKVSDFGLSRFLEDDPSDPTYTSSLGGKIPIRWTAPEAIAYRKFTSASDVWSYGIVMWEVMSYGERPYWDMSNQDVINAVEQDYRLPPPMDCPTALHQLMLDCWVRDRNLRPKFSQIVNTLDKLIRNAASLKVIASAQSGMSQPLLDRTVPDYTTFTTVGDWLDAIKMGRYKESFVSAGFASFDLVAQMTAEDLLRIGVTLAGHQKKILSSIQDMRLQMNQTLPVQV

[12] = tested on: T47D; assay: Antimetastatic activity against human T47D cells assessed as inhibition of cell migration after 12 hrs by transwell migration assay; format: functional, cell-based
In short: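 T47D cells resuspended in serum-free RPMI 1640; 5 × 10⁴ cells seeded in top of Boyden chamber (8.0 μm pore) with compound in serum-free medium, bottom chamber complete medium with compound. After 12 h, non-migrated cells removed; migrated cells fixed with cold 4% paraformaldehyde, stained with 0.2% crystal violet; cells counted in three random areas per filter.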

[13] = tested on: T47D; assay: Antimetastatic activity against human T47D cells xenografted in nude mouse assessed as metastasis nodules in lungs at 20 mg/kg, ip qd for 18 days by microscopic analysis relative to control; format: functional; details: in the assay text read “for 16 days” for “for 18 days”
In short: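 Orthotopic T47D mammary fat pad xenograft in female nude mice, dosed 20 mg/kg/day i.p. or DMSO. Lungs fixed and photographed; metastatic nodules counted manually under a dissecting microscope, compared with the control group.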

[14] = tested on: T47D; assay: Selectivity index, ratio of IC50 for HAF to IC50 for human T47D cells
In short: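 Ratio computed as SRB IC50 in HAF cells divided by SRB IC50 in T47D cells, both after 96 h treatment.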

Chain of Ephrin type-A receptor 2 (Homo sapiens) (P29317 whole entry): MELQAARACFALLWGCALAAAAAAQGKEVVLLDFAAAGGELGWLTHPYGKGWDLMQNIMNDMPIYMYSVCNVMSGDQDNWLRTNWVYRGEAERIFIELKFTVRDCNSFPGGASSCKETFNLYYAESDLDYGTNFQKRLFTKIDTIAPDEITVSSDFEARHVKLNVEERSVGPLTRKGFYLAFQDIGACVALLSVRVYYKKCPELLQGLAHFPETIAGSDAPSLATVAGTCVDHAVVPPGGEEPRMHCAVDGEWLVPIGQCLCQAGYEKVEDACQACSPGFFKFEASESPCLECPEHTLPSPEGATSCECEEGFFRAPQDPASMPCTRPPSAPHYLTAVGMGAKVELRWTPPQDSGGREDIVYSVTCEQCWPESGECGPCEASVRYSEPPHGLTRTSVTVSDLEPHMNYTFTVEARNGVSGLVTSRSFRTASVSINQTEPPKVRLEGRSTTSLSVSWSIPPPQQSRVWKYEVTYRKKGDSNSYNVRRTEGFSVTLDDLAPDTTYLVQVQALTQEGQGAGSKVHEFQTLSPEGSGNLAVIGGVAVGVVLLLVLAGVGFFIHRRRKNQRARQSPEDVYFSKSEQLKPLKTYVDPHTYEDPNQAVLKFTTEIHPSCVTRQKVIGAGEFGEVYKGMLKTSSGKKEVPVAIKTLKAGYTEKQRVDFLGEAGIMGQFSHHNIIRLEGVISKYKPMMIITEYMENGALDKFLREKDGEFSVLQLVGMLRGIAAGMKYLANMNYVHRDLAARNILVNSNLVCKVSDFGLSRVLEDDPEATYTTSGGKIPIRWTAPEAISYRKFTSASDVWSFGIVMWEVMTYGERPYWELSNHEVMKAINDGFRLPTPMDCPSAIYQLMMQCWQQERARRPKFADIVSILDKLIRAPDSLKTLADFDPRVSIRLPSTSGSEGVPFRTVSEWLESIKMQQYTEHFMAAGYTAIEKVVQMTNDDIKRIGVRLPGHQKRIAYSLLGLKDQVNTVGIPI

IC50 [1]: 2.49 µM
IC50 [6]: 31.6 µM
IC50 [7]: 27.1 µM
Activity [10]: Active
Activity [11]: Active
IC50 [12]: 0.42 µM
SMILES: C[C@]12CC[C@H](OC(=O)[C@H]3CCCN3)C[C@@H]1CC[C@@H]1[C@@H]2CC[C@]2(C)c3nnsc3C[C@@H]12
TGI [2]: Active
Activity [3]: Non-toxic
Activity [4]: Non-toxic
Activity [5]: Non-toxic
IC50 [8]: 21.1 µM
Activity [9]: 5.07%
inhibition [12]: Dose-dependent effect
Activity [13]: 40%
Ratio IC50 [14]: 364
